Reference: PubChem BioAssay AID504414 (Broad Institute, 2011)
Among all 330,000 compounds or so, about 55 (0.02%) were called active.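 How the source made its calls: active means highest replicate inhibition of at least 40%; inactive means the rest.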 The sample as a whole holds a higher share of actives than the screen did.

The molecules below were run against Golgi-associated PDZ and coiled-coil motif-containing protein (Homo sapiens) (UniProt Q9HD26) (assay: disruption of CAL PDZ-reporter peptide interaction – biochemical, fluorescence polarization, Cer-tagged CAL PDZ, HTS, primary screen (AID 504414;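 further: plate controls were DMSO neutral control wells for no effect and unlabeled competitor peptide control wells for full effect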)). Conditions: purified CAL PDZ, TMR-peptide fluorescence polarization, 1 h; at 20 µM; hits give high values.
Summary of the method: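 material = purified tagged CAL PDZ domain construct (CerCALP) | compound dosing = 20 µM, one dose | times = 1 h at RT | measured by = fluorescence polarization from S- and P-plane intensities, G-factor corrected | read-out = inhibition from polarization loss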
In the case of `COc1ccccc1-n1ccnc(SCC(=O)NC2CCCCC2)c1=O`, the inhibition is reported as -0.307% (inactive).
With `O=C(O)c1ccc(-n2nc(-c3ccccc3)c3ccccc3c2=O)cc1` the inhibition was -0.73% (inactive).
`Nn1c(SCc2ccccc2)nnc1C1CCCCC1` was tested, and the inhibition was -0.356% (inactive).
In the case of `COc1cc(C2C3C(=O)N(c4ccccc4)C(=O)C3ON2c2ccccc2)ccc1O` (centres undefined), the inhibition is reported as -0.569% (inactive).
In the case of `COc1cc2c(cc1OC)C1C(=O)c3cc(OS(C)(=O)=O)c(OC)cc3C1N(C)C2=O` (centres undefined), the inhibition is reported as -0.086% (inactive).
With `CCCCc1nnc(NC(=O)CSc2nc(C)cc(=O)[nH]2)s1` the inhibition was -0.42% (inactive).
In the case of `CC(=O)C1=C(C)NC2=C(C(=O)CC(C)(C)C2)C1C` (centres undefined), the inhibition is reported as -0.554% (inactive).
In the case of `CCOc1cc(C(=O)N(Cc2ccccc2)c2ccc(C)cc2)ccc1OCC(=O)N1CCOCC1`, the inhibition is reported as -0.206% (inactive).
In the case of `CCc1ccc(OCC(=O)OC(C)C(=O)NC2CC2)cc1` (centres undefined), the inhibition is reported as -0.543% (inactive).
In the case of `CCCn1c(N)c(N(CCOC)C(=O)C2CCCC2)c(=O)[nH]c1=O`, the inhibition is reported as -0.787% (inactive).
With `CCCCN(C)c1ccc([N+](=O)[O-])cc1` the inhibition was -3.03% (inactive).
`CC(C(=O)N(C)CC(=O)Nc1ccccc1C(F)(F)F)N1C(=O)c2ccccc2C1=O` (centres undefined) was tested, and the inhibition was -0.0605% (inactive).
With `CC(C)=CCCC1(C)C=Cc2c(ccc3c2[nH]c2cc(O)c(C)cc23)O1` (centres undefined) the inhibition was 0.0711% (inactive).
`COc1ccc(N(CC(=O)N2CCOCC2)S(=O)(=O)c2ccccc2)cc1Cl` was tested, and the inhibition was -0.969% (inactive).
For `Cc1c[n+]([O-])ccc1[N+](=O)[O-]`, the inhibition was 0.378% (inactive).
`CCc1c(Nc2ccccc2Cl)nc(N)[nH]c1=O` was tested, and the inhibition was 0.824% (inactive).
In the case of `CCCCCC(=O)Nc1ccc(-c2cn3cccnc3n2)cc1`, the inhibition is reported as 177% (active).
In the case of `CN(C)S(=O)(=O)c1ccc(N/C=C(\[N+](=O)[O-])S(=O)(=O)c2ccccc2)cc1`, the inhibition is reported as 0.264% (inactive).
For `CCOc1ccc(NC(=O)CC(Cc2ccc(Cl)cc2)C(=O)O)cc1` (centres undefined), the inhibition was -0.804% (inactive).
`Cc1ccccc1/[N+]([O-])=C/c1ccncc1` was tested, and the inhibition was -1.06% (inactive).
For `CCCCCCCCCCOC(=O)C[N+](C)(C)CC1CCCCC1O` (centres undefined), the inhibition was -1.83% (inactive).
In the case of `CC1CCCN(C(=O)Cn2c(=O)oc3ccccc32)C1` (centres undefined), the inhibition is reported as 0.481% (inactive).
For `COc1ccccc1C(=O)Nc1ccc(OCC(=O)N2CCCCC2)cc1`, the inhibition was -1.71% (inactive).
`CC(=O)Nc1ccc(-c2cn3cccnc3n2)cc1` was tested, and the inhibition was -1.06% (inactive).
With `COc1ccccc1N(CC(=O)NC1CCCC1)C(=O)C1(C)CC(=O)N=C2C=CC(C)=CN21` (centres undefined) the inhibition was -1% (inactive).
`Cc1c(C(=O)N2CCCC2)c(S(=O)(=O)NCC(C)c2ccccc2)c(C)n1C` (centres undefined) was tested, and the inhibition was -2.4% (inactive).
For `CCN(C(=O)COC(=O)/C=C/c1nc2ccccc2s1)C1CCS(=O)(=O)C1` (centres undefined), the inhibition was 0.0609% (inactive).
`O=C(C1CCCO1)N1CCN(S(=O)(=O)c2ccc(Br)cc2)CC1` (centres undefined) was tested, and the inhibition was -0.919% (inactive).
With `COc1ccccc1N(CC(=O)Nc1c(C)n(C)n(-c2ccccc2)c1=O)S(=O)(=O)c1ccccc1` the inhibition was 0.495% (inactive).
With `CCOc1ncccc1C(=O)N(CC)CC(=O)Nc1ccc(NC(C)=O)cc1` the inhibition was -1.13% (inactive).
`CCc1cccc(NC(=S)N(CCN(C)C)C2CCN(C(C)C)CC2)c1` was tested, and the inhibition was -0.435% (inactive).
With `Cc1ccc(C(=O)NNC(=O)OC(C)(C)C)c(Cl)c1` the inhibition was -1.58% (inactive).
With `CSCCNC(=O)c1ccc2nc(Cc3ccccc3F)oc2c1` the inhibition was 0.068% (inactive).
With `CC1CCCCC1NC(=O)CCS(=O)(=O)c1ccc2c(c1)NC(=O)CO2` (centres undefined) the inhibition was -0.536% (inactive).
With `O=C(CN(CC1CCCO1)C(=O)CNS(=O)(=O)c1ccc(Cl)cc1)NCc1ccccc1` (centres undefined) the inhibition was -2.47% (inactive).
`Cc1cccc(N2Cc3ccccc3C2=NC(=O)c2ccc(Cl)nc2)c1` was tested, and the inhibition was -3% (inactive).
In the case of `CCN(C(=O)Cc1nc(N)n[nH]1)C1(C(=O)Nc2ccccc2)CCCCC1`, the inhibition is reported as -0.615% (inactive).
`Cc1cc(C)n(CC(C)NCc2c(C(=O)N3CCOCC3)nc3c(C)cccn23)n1` (centres undefined) was tested, and the inhibition was 0.659% (inactive).
With `CCC(C)Sc1nc2c(cnn2-c2ccc(F)cc2)c(=O)[nH]1` (centres undefined) the inhibition was -0.979% (inactive).
With `Nc1cc2c(cc1Br)-c1ccc(F)cc1C2=O` the inhibition was -0.277% (inactive).
For `COc1cccc2c(C)c(C(=O)O)[nH]c12`, the inhibition was -0.62% (inactive).
For `O=C(OCC(=O)N1CCCCCC1)c1ccc(Br)c(S(=O)(=O)N2CCOCC2)c1`, the inhibition was 0.404% (inactive).
For `COc1ccc(CNC(=O)CSc2n[nH]c(N)n2)cc1OC`, the inhibition was -2.17% (inactive).
With `CCCCCCCCNS(=O)(=O)CCNC1CCCCC1` the inhibition was -1.06% (inactive).
With `CSc1ccc(Cl)c(C(=O)OCC(=O)N2CC(C)OC(C)C2)c1` (centres undefined) the inhibition was 1.25% (inactive).
For `FC(F)(F)c1cc(C(F)(F)F)c2ccc(N3CCN(c4ccccc4)CC3)nc2n1`, the inhibition was -0.0994% (inactive).
For `CCc1ccc(C(=O)C(C)OC(=O)CN2C(=O)NC3(CCCC3)C2=O)cc1` (centres undefined), the inhibition was -0.0354% (inactive).
`COc1ccccc1C(=O)COC(=O)CNS(=O)(=O)c1ccc(NC(C)=O)cc1` was tested, and the inhibition was -3.17% (inactive).
With `COc1c(C)cc(C(=O)C2CCCN(S(=O)(=O)c3c(C)noc3C)C2)cc1C` (centres undefined) the inhibition was -2.46% (inactive).
`O=C1NC(c2ccccc2)CCC1(Cl)Cl` (centres undefined) was tested, and the inhibition was -0.102% (inactive).
With `CC(C)NC(=O)COCc1cc(-c2ccc3c(c2)OCO3)on1` the inhibition was 0.0991% (inactive).
For `Cc1cccc(NC(=O)c2ccc(OCC(=O)NCc3ccccc3)cc2)c1C`, the inhibition was 0.0994% (inactive).
With `C#CCN1CC(C)/C(=N/O)CC1C` (centres undefined) the inhibition was -0.192% (inactive).
With `CCN(CC)S(=O)(=O)c1cccc(-c2n[nH]c(=S)n2/N=C/c2ccc(C(=O)OC)cc2)c1` the inhibition was -1.46% (inactive).
In the case of `O=C(CCl)NNc1cccc(Cl)n1`, the inhibition is reported as -0.466% (inactive).
`CCN(CC)c1ccc(C(=O)c2cnc(/N=C/N(C)C)s2)cc1` was tested, and the inhibition was -0.472% (inactive).
In the case of `Cc1nc(C)c2c(c1C(F)(F)F)-c1ccccc1C2(F)F`, the inhibition is reported as -1.33% (inactive).
In the case of `Cc1cc(-c2csc(N)n2)c(C)n1-c1ccccc1`, the inhibition is reported as -2.46% (inactive).
For `CC(C)(C)NC(=O)CN(C(=O)c1csnn1)c1ccccc1-c1ccccc1`, the inhibition was -2.13% (inactive).
With `COc1ccc(Cl)cc1S(=O)(=O)N1CCC(O)(c2ccc(Cl)cc2)CC1` the inhibition was 0.846% (inactive).
With `Cc1ccn2c(c1)nc(=O)c1cc(S(=O)(=O)N3CCC(C)CC3)ccc12` the inhibition was -0.295% (inactive).
In the case of `CN(CC(O)COc1ccc(S(=O)(=O)N2CCOCC2)cc1Cl)C1CCCCC1` (centres undefined), the inhibition is reported as -0.337% (inactive).
`CCOC(=O)C1Cn2c(nc3c(c2=O)C(C)(CC)Cc2ccccc2-3)S1` (centres undefined) was tested, and the inhibition was -2.98% (inactive).
For `CCOC(=O)C1Sc2[nH]c(=O)sc2C(c2ccc(Cl)cc2)C1C(=O)OCC` (centres undefined), the inhibition was 0.946% (inactive).
With `COc1ccc(-n2nc(C(=O)NCC(=O)N3CCC(C(N)=O)CC3)c3ccccc3c2=O)cc1OC` the inhibition was 0.6% (inactive).
In the case of `COC(C(=O)Nc1ccc(S(=O)(=O)Nc2ccc(C)c(C)c2)cc1)c1ccccc1` (centres undefined), the inhibition is reported as -3.38% (inactive).
With `Cc1ccoc1C(=O)Nc1cccc(Oc2ccccc2)c1` the inhibition was -1.61% (inactive).
`O=C(C1CC(=O)N(C2CCCCC2)C1)N1CCN(c2ccccc2)CC1` (centres undefined) was tested, and the inhibition was -3.07% (inactive).
In the case of `CC(=O)c1c(O)cc2n(c1=O)-c1ccc(Cl)cc1C2(C)C`, the inhibition is reported as -2.37% (inactive).
In the case of `CCOC(=O)N1CCN(S(=O)(=O)N2CCCC(C(=O)NCCCN3CCC(C)CC3)C2)CC1` (centres undefined), the inhibition is reported as -1.6% (inactive).
In the case of `CCOc1ccc(N(CC(=O)Nc2cccc(OC)c2)S(C)(=O)=O)cc1`, the inhibition is reported as 0.31% (inactive).
`O=S(=O)(NC1CCCCC1N1CCC(O)CC1)c1ccc(Cl)cc1` (centres undefined) was tested, and the inhibition was -0.646% (inactive).
For `COC(=O)[C@H]1Cc2cnoc2C[C@]1(C)C(=O)O`, the inhibition was -1.94% (inactive).
In the case of `CCC1([N+](=O)[O-])COC(c2ccc(C)cc2)OC1` (centres undefined), the inhibition is reported as -0.14% (inactive).
With `Cc1sc2ncn(CC(=O)NCCN(C)C)c(=O)c2c1S(=O)(=O)N1CCC(C)CC1` the inhibition was -1.98% (inactive).
For `CC(NCCc1ccc(S(N)(=O)=O)cc1)C(=O)NCc1ccccc1` (centres undefined), the inhibition was -0.747% (inactive).
`Clc1cc(-c2ccc(/C=N/n3cnnc3)o2)ccc1Br` was tested, and the inhibition was -4.91% (inactive).
`Cc1ccccc1CNC(=O)CCC(=O)N1Cc2ccccc2Oc2ncccc21` was tested, and the inhibition was -3.11% (inactive).
In the case of `Cc1ccc(S(=O)(=O)N2CCN(C)CC2)cc1C(=O)NC1CCCCC1`, the inhibition is reported as -0.886% (inactive).
In the case of `CCn1nc(C(=O)Nc2ccc(N3CCOCC3)cc2)c2ccccc2c1=O`, the inhibition is reported as -1.35% (inactive).
For `COC(=O)c1cc(C(=O)N(Cc2ccccc2)c2ccccn2)cc([N+](=O)[O-])c1`, the inhibition was -1.95% (inactive).
`Cc1cccc(C(=O)OCC(=O)NC(C)C2CC3CCC2C3)c1O` (centres undefined) was tested, and the inhibition was 1.53% (inactive).
In the case of `C=CCOC(=O)N1CCC2CC1c1cc(-c3ccc(OC)cc3)ccc12` (centres undefined), the inhibition is reported as -0.353% (inactive).
In the case of `CC(C)(C)C(=O)N(Cc1ccccc1)c1ccccn1`, the inhibition is reported as 0.0459% (inactive).
With `COc1ccc(Cn2c(-c3ccc(Cl)cc3)c[n+]3ccccc23)cc1` the inhibition was -2.82% (inactive).
In the case of `CN(C)C(=O)CCc1ccc2c3c([nH]c2c1)[C@]1(C)[C@@H](C(=O)N2CCCCC2)C[C@H](CC(=O)NCCC2=CCCCC2)C(=O)N1CC3`, the inhibition is reported as -0.602% (inactive).
`CCOC(=O)c1nc(-c2ccc3c(c2)OCO3)[nH]c1C` was tested, and the inhibition was -0.475% (inactive).
For `CCOc1ccc(OCC(=O)OC(C)C(=O)NC2CCCCC2C)cc1` (centres undefined), the inhibition was -1.17% (inactive).
For `CC(=O)c1c(C)[nH]c(C(=O)Nc2cc(S(=O)(=O)N(C)C)ccc2C)c1C`, the inhibition was -0.89% (inactive).
